Experimental data reported in ChEMBL document CHEMBL4715693, “Synthesis and antiviral properties of novel indole-based thiosemicarbazides and 4-thiazolidinones” (Bioorg Med Chem, 2016).
Converted amounts (≈) assume the structure as drawn.

Tested on: Influenza A virus
Test: Antiviral activity against influenza A virus infected in dog MDCK cells assessed as reduction in virus-induced cytopathic effect incubated for 3 to 6 days by light microscopic analysis
Format: functional, organism-based
Conditions: Influenza A virus, MDCK
How it was run: (§1)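 MDCK cells, subconfluent, received influenza A or B virus together with serial compound dilutions. Incubated 3–6 days at 35 °C.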

Structure (SMILES)	EC50 [µg/mL]
CNC(=S)NNC(=O)c1[nH]c2ccc(F)cc2c1-c1ccccc1	> 100

Tested on: MT4
Test: Cytotoxicity against human MT4 cells assessed as reduction in cell viability incubated for 3 to 6 days by MTS assay
Format: cell-based
Conditions: time 3-6 day
How it was run: (§2)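 CRFK or MT4 cells were exposed to serial compound dilutions alongside the antiviral assays for 3–6 days at 37 °C.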

Structure (SMILES)	CC50 [µg/mL]
CNC(=S)NNC(=O)c1[nH]c2ccc(F)cc2c1-c1ccccc1	18 (≈ 52.6 µM)

Tested on: Human immunodeficiency virus 2
Test: Antiviral activity against Human immunodeficiency virus 2 infected in human MT4 cells assessed as reduction in virus-induced cytopathic effect incubated for 3 to 6 days by light microscopic analysis
Format: functional, organism-based
Conditions: Human immunodeficiency virus 2, MT4

Structure (SMILES)	EC50 [µg/mL]
CNC(=S)NNC(=O)c1[nH]c2ccc(F)cc2c1-c1ccccc1	> 100

Tested on: not listed separately
Test: Cytotoxicity against human HeLa cells assessed as changes in cell morphology incubated for 3 to 6 days by light microscopic analysis
Format: cell-based
Conditions: time 3-6 day
How it was run: (§3)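 Uninfected subconfluent cells (Vero or HeLa, as named) exposed to serial compound dilutions in parallel with the CPE assays, 37 °C, 3–6 days. Cell morphology examined by light microscopy; MCC = minimal concentration causing microscopically detectable changes in morphology.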

Structure (SMILES)	MCC [µg/mL]
CNC(=S)NNC(=O)c1[nH]c2ccc(F)cc2c1-c1ccccc1	20

Tested on: not listed separately
Test: Cytotoxicity against human HEL cells assessed as changes in cell morphology incubated for 3 to 6 days by light microscopy
Format: cell-based
Conditions: time 3-6 day
How it was run: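 Human embryonic lung fibroblasts incubated with serial compound dilutions alongside the antiviral assays, 37 °C, 3–6 days. Morphology inspected by light microscopy; minimal cytotoxic concentration taken as lowest concentration giving minimal morphological change.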

Structure (SMILES)	MCC [µg/mL]
CNC(=S)NNC(=O)c1[nH]c2ccc(F)cc2c1-c1ccccc1	20

Tested on: Vaccinia virus
Test: Antiviral activity against Vaccinia virus infected in human HEL cells assessed as reduction in virus-induced cytopathic effect incubated for 3 to 6 days by light microscopic analysis
Format: functional, organism-based
Conditions: Orthopoxvirus vaccinia

Structure (SMILES)	EC50 [µg/mL]
CNC(=S)NNC(=O)c1[nH]c2ccc(F)cc2c1-c1ccccc1	> 100

Tested on: Sindbis virus
Test: Antiviral activity against Sindbis virus infected in African green monkey Vero cells assessed as reduction in virus-induced cytopathic effect incubated for 3 to 6 days by light microscopic analysis
Format: functional, organism-based
Conditions: not given
How it was run: (§4)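 CPE reduction assay: virus and serial compound dilutions added together to subconfluent HeLa (vesicular stomatitis, Coxsackie B4, respiratory syncytial) or Vero (Coxsackie B4, Sindbis, Punta Toro) cultures. Incubated 3–6 days at 37 °C. […] Mean ± SEM of three independent tests.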

Structure (SMILES)	EC50 [µg/mL]
CNC(=S)NNC(=O)c1[nH]c2ccc(F)cc2c1-c1ccccc1	> 100

Tested on: Felid alphaherpesvirus 1
Test: Antiviral activity against Feline herpesvirus infected in cat CRFK cells assessed as reduction in virus-induced cytopathic effect incubated for 3 to 6 days by light microscopic analysis
Format: functional, organism-based
Conditions: Felid alphaherpesvirus 1, CRFK

Structure (SMILES)	EC50 [µg/mL]
CNC(=S)NNC(=O)c1[nH]c2ccc(F)cc2c1-c1ccccc1	> 100

Tested on: Human alphaherpesvirus 2
Test: Antiviral activity against Herpes simplex virus 2 infected in human HEL cells assessed as reduction in virus-induced cytopathic effect incubated for 3 to 6 days by light microscopic analysis
Format: functional, cell-based
Conditions: Human alphaherpesvirus 2, HEL

Structure (SMILES)	EC50 [µg/mL]
CNC(=S)NNC(=O)c1[nH]c2ccc(F)cc2c1-c1ccccc1	> 100

Tested on: not listed separately
Test: Cytotoxicity against dog MDCK cells assessed as changes in cell morphology incubated for 3 to 6 days by light microscopy
Format: cell-based, Canis lupus familiaris
Conditions: time 3-6 day

Structure (SMILES)	MCC [µg/mL]
CNC(=S)NNC(=O)c1[nH]c2ccc(F)cc2c1-c1ccccc1	20

Tested on: Human alphaherpesvirus 1
Test: Antiviral activity against Herpes simplex virus 1 infected in human HEL cells assessed as reduction in virus-induced cytopathic effect incubated for 3 to 6 days by light microscopic analysis
Format: functional, cell-based
Conditions: Human alphaherpesvirus 1, HEL

Structure (SMILES)	EC50 [µg/mL]
CNC(=S)NNC(=O)c1[nH]c2ccc(F)cc2c1-c1ccccc1	> 100

Tested on: Mammalian orthoreovirus 1
Test: Antiviral activity against Mammalian orthoreovirus 1 infected in African green monkey Vero cells assessed as reduction in virus-induced cytopathic effect incubated for 3 to 6 days by light microscopic analysis
Format: functional, organism-based
Conditions: Mammalian orthoreovirus 1, Vero

Structure (SMILES)	EC50 [µg/mL]
CNC(=S)NNC(=O)c1[nH]c2ccc(F)cc2c1-c1ccccc1	> 100

Tested on: Punta Toro virus
Test: Antiviral activity against Punta Toro virus infected in African green monkey Vero cells assessed as reduction in virus-induced cytopathic effect incubated for 3 to 6 days by light microscopic analysis
Format: functional, organism-based
Conditions: not given
How it was run: as §4

Structure (SMILES)	EC50 [µg/mL]
CNC(=S)NNC(=O)c1[nH]c2ccc(F)cc2c1-c1ccccc1	> 100

Tested on: Human respirovirus 3
Test: Antiviral activity against Human parainfluenza virus 3 infected in African green monkey Vero cells assessed as reduction in virus-induced cytopathic effect incubated for 3 to 6 days by light microscopic analysis
Format: functional, organism-based
Conditions: Human respirovirus 3, Vero

Structure (SMILES)	EC50 [µg/mL]
CNC(=S)NNC(=O)c1[nH]c2ccc(F)cc2c1-c1ccccc1	> 100

Tested on: Coxsackievirus B4
Test: Antiviral activity against Human coxsackievirus B4 infected in African green monkey Vero cells assessed as reduction in virus-induced cytopathic effect incubated for 3 to 6 days by light microscopic analysis
Format: functional, organism-based
Conditions: Enterovirus B
How it was run: as §4

Structure (SMILES)	EC50 [µg/mL]
CNC(=S)NNC(=O)c1[nH]c2ccc(F)cc2c1-c1ccccc1	1.7 (≈ 4.96 µM)

Tested on: Feline coronavirus
Test: Antiviral activity against Feline coronavirus infected in cat CRFK cells assessed as reduction in virus-induced cytopathic effect incubated for 3 to 6 days by light microscopic analysis
Format: functional, organism-based
Conditions: Alphacoronavirus 1, CRFK

Structure (SMILES)	EC50 [µg/mL]
CNC(=S)NNC(=O)c1[nH]c2ccc(F)cc2c1-c1ccccc1	> 100

Tested on: Influenza B virus
Test: Antiviral activity against influenza B virus infected in dog MDCK cells assessed as reduction in virus-induced cytopathic effect incubated for 3 to 6 days by light microscopic analysis
Format: functional, organism-based
Conditions: not given
How it was run: as §1

Structure (SMILES)	EC50 [µg/mL]
CNC(=S)NNC(=O)c1[nH]c2ccc(F)cc2c1-c1ccccc1	> 100

Tested on: not listed separately
Test: Selectivity index, ratio of MCC for human HeLa cells to EC50 for Human coxsackievirus B4 infected in human HeLa cells
Format: toxicity, cell-based
Conditions: not given
How it was run: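 HeLa cells infected concurrently with addition of serial compound dilutions, 3–6 days at 37 °C. CPE inhibition scored microscopically for EC50; MCC from minimal alteration of cell morphology by microscopy; index = MCC divided by EC50.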

Structure (SMILES)	selectivity ratio
CNC(=S)NNC(=O)c1[nH]c2ccc(F)cc2c1-c1ccccc1	9

Tested on: Respiratory syncytial virus
Test: Antiviral activity against Respiratory syncytial virus infected in human HeLa cells assessed as reduction in virus-induced cytopathic effect incubated for 3 to 6 days by light microscopic analysis
Format: functional, organism-based
Conditions: not given
How it was run: as §4

Structure (SMILES)	EC50 [µg/mL]
CNC(=S)NNC(=O)c1[nH]c2ccc(F)cc2c1-c1ccccc1	> 100

Tested on: not listed separately
Test: Cytotoxicity against cat CRFK cells assessed as reduction in cell viability incubated for 3 to 6 days by MTS assay
Format: cell-based, Felis catus
Conditions: crfk, time 3-6 day
How it was run: as §2

Structure (SMILES)	CC50 [µg/mL]
CNC(=S)NNC(=O)c1[nH]c2ccc(F)cc2c1-c1ccccc1	7.5 (≈ 21.9 µM)

Tested on: Coxsackievirus B4
Test: Antiviral activity against Human coxsackievirus B4 infected in human HeLa cells assessed as reduction in virus-induced cytopathic effect incubated for 3 to 6 days by light microscopic analysis
Format: functional, organism-based
Conditions: Enterovirus B
How it was run: as §4

Structure (SMILES)	EC50 [µg/mL]
CNC(=S)NNC(=O)c1[nH]c2ccc(F)cc2c1-c1ccccc1	2.1 (≈ 6.13 µM)

Tested on: Human immunodeficiency virus 1
Test: Antiviral activity against Human immunodeficiency virus 1 infected in human MT4 cells assessed as reduction in virus-induced cytopathic effect incubated for 3 to 6 days by light microscopic analysis
Format: functional, organism-based
Conditions: Human immunodeficiency virus 1, MT4

Structure (SMILES)	EC50 [µg/mL]
CNC(=S)NNC(=O)c1[nH]c2ccc(F)cc2c1-c1ccccc1	> 100

Tested on: not listed separately
Test: Cytotoxicity against African green monkey Vero cells assessed as changes in cell morphology incubated for 3 to 6 days by light microscopy
Format: cell-based
Conditions: chlorocebus sabaeus, time 3-6 day
How it was run: as §3

Structure (SMILES)	MCC [µg/mL]
CNC(=S)NNC(=O)c1[nH]c2ccc(F)cc2c1-c1ccccc1	20

Tested on: Vesicular stomatitis virus
Test: Antiviral activity against Vesicular stomatitis virus infected in human HeLa cells assessed as reduction in virus-induced cytopathic effect incubated for 3 to 6 days by light microscopic analysis
Format: functional, organism-based
Conditions: not given
How it was run: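 CPE reduction assay: virus and serial compound dilutions added together to subconfluent HeLa (vesicular stomatitis, Coxsackie B4, respiratory syncytial) or Vero (Coxsackie B4, Sindbis, Punta Toro) cultures. Incubated 3–6 days at 37 °C. Mean ± SEM of three independent tests.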

Structure (SMILES)	EC50 [µg/mL]
CNC(=S)NNC(=O)c1[nH]c2ccc(F)cc2c1-c1ccccc1	> 100

Tested on: not listed separately
Test: Selectivity index, ratio of MCC for African green monkey Vero cells to EC50 for Human coxsackievirus B4 infected in African green monkey Vero cells
Format: toxicity
Conditions: not given

Structure (SMILES)	selectivity ratio
CNC(=S)NNC(=O)c1[nH]c2ccc(F)cc2c1-c1ccccc1	12
